Data set [1] in a line: Cytotoxicity against human SNU638 cells after 72 hrs by SRB assay. It is filed as functional, cell-based. Particulars: SNU-638, 72 h.
A further data set concerns Candida albicans. The data set can be described thus: Antifungal activity against Candida albicans. In kind it is functional.
The subject of the next data set is A549. The data set can be described thus: Cytotoxicity against human A549 cells after 72 hrs by SRB assay. In kind it is functional, cell-based. The conditions noted are these: A549, 72 h. (In general: In SRB staining, fixed cells bind dye roughly in proportion to their protein.)
Another data set concerns Proteus hauseri. The data set can be described thus: Antibacterial activity against Proteus hauseri. In kind it is functional.
For the next data set, the system named is Salmonella enterica. The data set can be described thus: Antibacterial activity against Salmonella enterica. It is filed as functional.
Another data set concerns Bacillus subtilis. The data set can be described thus: Antibacterial activity against Bacillus subtilis. It is filed as functional.
In the next data set the test system is Escherichia coli. The data set can be described thus: Antibacterial activity against Escherichia coli. In kind it is functional.
Data set [2] is described as follows: Cytotoxicity against human SKHEP1 cells after 72 hrs by SRB assay. Particulars: SK-HEP1, 72 h. In kind it is functional, cell-based.
Another data set deals with Kocuria rhizophila. The data set can be described thus: Antibacterial activity against Kocuria rhizophila. It is filed as functional.
Data set [3] is filed under the species Mus musculus. The data set can be described thus: Induction of Quinone reductase activity in mouse Hepa1c1c7 cells at 20 uM after 24 hrs by MTT assay relative to control. It is filed as cell-based. The procedure, abridged:
(§1)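 Hepa-1c1c7 murine hepatoma cells plated at 20 000 cells/mL, grown 24 h (37 °C, 5% CO2), then compound-treated 24 h; vehicle 0.1% DMSO, β-naphthoflavone 2 μM positive control. Lysis in Tris/NaCl/MgCl2/0.5% NP-40, then FAD, G6P/G6PDH, NADP, MTT, menadione mix, 10 min; MTT reduction at 610 nm, crystal violet protein on parallel plates; SA = (MTTabs/CVabs)×3345, nmol/min/mg; mean ± SD of four determinations.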

Another data set has as its system K562. The data set can be described thus: Cytotoxicity against human K562 cells after 72 hrs by SRB assay. In kind it is functional, cell-based. Particulars: K562, 72 h.
Data set [4] can be described thus: Cytotoxicity against human HCT116 cells after 72 hrs by SRB assay. It is filed as functional, cell-based. Particulars: HCT-116, 72 h.
Another data set relates to MDA-MB-231. The data set can be described thus: Cytotoxicity against human MDA-MB-231 cells after 72 hrs by SRB assay. It is filed as functional, cell-based. The conditions noted are these: MDA-MB-231, 72 h.
For another data set, the system named is Aspergillus fumigatus. The data set can be described thus: Antifungal activity against Aspergillus fumigatus. In kind it is functional.
The subject of another data set is Staphylococcus aureus. The data set can be described thus: Antibacterial activity against Staphylococcus aureus. In kind it is functional.
Data set [5] is filed under the species Mus musculus. The data set can be described thus: Induction of Quinone reductase activity in mouse Hepa1c1c7 cells at 2 uM after 24 hrs by MTT assay relative to control. It is filed as cell-based. The procedure, abridged: as §1
Data set [6] is filed under the species Mus musculus. The data set can be described thus: Induction of Quinone reductase activity in mouse Hepa1c1c7 cells at 30 uM after 24 hrs by MTT assay relative to control. In kind it is cell-based. The gist of the method:
as §1
(In general: Tetrazolium dyes change colour on reduction, which living cells bring about.)

Data set [7] is filed under the species Mus musculus. The data set can be described thus: Induction of Quinone reductase activity in mouse Hepa1c1c7 cells at 10 uM after 24 hrs by MTT assay relative to control. In kind it is cell-based. The procedure, abridged: as §1
For data set [8], the species on record is Mus musculus. The data set can be described thus: Induction of Quinone reductase activity in mouse Hepa1c1c7 cells after 24 hrs by MTT assay. In kind it is cell-based. The gist of the method: as §1
The nature of data set [9]: Cytotoxicity against mouse Hepa1c1c7 cells. It is filed as cell-based.
The species named for data set [10] is Mus musculus. The data set can be described thus: Induction of Quinone reductase activity in mouse Hepa1c1c7 cells at 5 uM after 24 hrs by MTT assay relative to control. It is filed as cell-based. The gist of the method:
as §1

pIC50: −log10 of the molar value. Active and inactive are the calls of the source. The rule behind the calls is not given here.

As usually defined, the pIC50 is the IC50 on a negative log10 scale, so that one unit is a factor of ten. In general, MIC refers to the lowest concentration that inhibits growth of the organism. High values mean a less susceptible organism, low ones a more susceptible organism.

On to `CNc1ccc(C(=O)C[C@@H](O)[C@H](C)C[C@@H](C)[C@H](O)[C@H](C)/C=C/C=C/C=C/[C@H](O)CC(=O)O)cc1`, for which the pIC50 (in data set [1]; with A549; in data set [2]; in the data set on K562; in data set [4]; with MDA-MB-231) was less than 5.00 throughout. The MIC with Candida albicans, in the data set on Proteus hauseri, against Salmonella enterica, in the data set on Bacillus subtilis, with Escherichia coli and with Kocuria rhizophila was more than 128 µM each time. The MIC against Aspergillus fumigatus and in the data set with Staphylococcus aureus was more than 128 µM throughout. Further, the outcome in the data set filed under Mus musculus [3] was inactive.
`C[C@H](/C=C/C=C/C=C/[C@H](O)CC(=O)O)[C@@H](O)[C@H](C)C[C@@H](C)[C@H](O)CC(=O)c1ccc(N)cc1`: the negative-log IC50 (pIC50) (in data set [1]; with A549; in [2]; with K562; in [4]; with MDA-MB-231) was less than 5.00 throughout. Also, the minimum inhibitory concentration (MIC) in the data set with Candida albicans, in the data set with Proteus hauseri, against Salmonella enterica, against Bacillus subtilis, against Escherichia coli and against Kocuria rhizophila was more than 128 µM throughout. The MIC against Aspergillus fumigatus and against Staphylococcus aureus was more than 128 µM each time. Also, the result in the data set filed under Mus musculus [3] was inactive.
As for `CC(=O)Nc1ccc(C(=O)C[C@@H](O)[C@H](C)C[C@@H](C)[C@H](O)[C@H](C)/C=C/C=C/C=C/[C@H](O)CC(=O)O)cc1`, the pIC50 (in data set [1]; in the data set on A549; in data set [2]; in the data set with K562; in data set [4]; in the data set on MDA-MB-231) was less than 5.00 each time. For the same compound, the MIC in the data set on Candida albicans, against Proteus hauseri, against Salmonella enterica, in the data set on Bacillus subtilis, with Escherichia coli and against Kocuria rhizophila was more than 128 µM each time. Moreover, the MIC against Aspergillus fumigatus and against Staphylococcus aureus was more than 128 µM each time. The outcome in the data set filed under Mus musculus [3] was inactive.
With `CC(=O)Nc1ccc([C@H](O)C[C@@H](O)[C@H](C)C[C@@H](C)[C@H](O)[C@H](C)/C=C/C=C/C=C/[C@H](O)CC(=O)O)cc1`, the negative-log IC50 (pIC50) (in data set [1]; in the data set with A549; in data set [2]; in the data set on K562; in [4]; with MDA-MB-231) was less than 5.00 throughout. Besides, the MIC with Candida albicans, with Proteus hauseri, in the data set with Salmonella enterica, with Bacillus subtilis, in the data set on Escherichia coli and in the data set with Kocuria rhizophila was more than 128 µM in each case. In addition, the MIC against Aspergillus fumigatus and with Staphylococcus aureus was more than 128 µM throughout. Besides, the result in the data set listed under Mus musculus [3] was inactive.
On to `C[C@H](/C=C/C=C/C=C/[C@H](O)CC(=O)O)[C@@H](O)[C@H](C)C[C@@H](C)[C@H](O)CC(=O)c1ccc(N[C@@H]2O[C@H](CO)[C@@H](O)[C@H](O)[C@H]2O)cc1`, for which the pIC50 (in data set [1]; with A549; in [2]; in the data set on K562; in data set [4]; in the data set on MDA-MB-231) was less than 5.00 throughout. For the same compound, the minimal inhibitory concentration (MIC) against Candida albicans, in the data set with Proteus hauseri, with Salmonella enterica, in the data set on Bacillus subtilis, in the data set on Escherichia coli and in the data set with Kocuria rhizophila was more than 128 µM in each case. Further, the minimum inhibitory concentration (MIC) with Aspergillus fumigatus and against Staphylococcus aureus was more than 128 µM in each case. Also, the fold change (FC) in the data set filed under Mus musculus [5] amounted to 1.3; in the data set filed under Mus musculus [6] it was 2.2; in the data set listed under Mus musculus [7] it was 1.8; in the data set listed under Mus musculus [3], 2.1; in the data set listed under Mus musculus [10], 1.5. For the same compound, the results for the Activity result (in the data set filed under Mus musculus [8]; in data set [9]) were “Dose-dependent effect” and “Non-toxic”, respectively.

(Values after ChEMBL document CHEMBL3797200, “Mohangic Acids A-E, p-Aminoacetophenonic Acids from a Marine-Mudflat-Derived Streptomyces sp” (J Nat Prod, 2016).)
